Results published in ChEMBL document CHEMBL1148715, “Liver-targeted prodrugs of 2'-C-methyladenosine for therapy of hepatitis C virus infection” (J Med Chem, 2007).
Converted amounts (≈) assume the structure as drawn.

Experiments:
[1] = system: Hepatocyte; test: Activation of prodrug to corresponding nucleoside triphosphate in Sprague-Dawley rat hepatocytes at 25 uM after 2 hrs; type: cell-based
Procedure, shortened: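 Freshly isolated hepatocytes from fed Sprague–Dawley rats (250–300 g), >85% trypan blue viable, 20 mg/mL wet weight. Incubated 2 h at 37 °C in Krebs–bicarbonate buffer with 20 mM glucose and 1 mg/mL BSA; compound added from DMSO stock. Extract reconstituted in water; 2'-C-methyl-ATP measured by LC-MS/MS against an authentic triphosphate standard.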

[2] = system: Liver; test: Drug level in Sprague-Dawley rat liver at 50 mg/kg, po after 3 hrs; type: ADME, organism-based; set-up: dose 50 mg/kg, route oral; conditions: in vivo
Procedure, shortened: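 Sprague–Dawley rats dosed by oral gavage in PEG-400. Liver (~1 g) taken at 3 h, snap-frozen, then homogenized in 3 volumes ice-cold 70% methanol with 20 mM EDTA/EGTA. Clarified supernatant dried and reconstituted. NTP measured by ion-pair LC-MS/MS ([…]/78.8) against a 0.01–30 μM 2'-C-methyl-ATP calibration curve; reported as nmol/g liver.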

[3] = Solubility in citrate buffer at pH 5.1; type: physicochemical
[4] = Chemical stability at pH 7.0; type: physicochemical; conditions: buffer
Procedure, shortened: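 Half-life measured in pH 7 buffer at 25 °C.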

[5] = Aqueous solubility of the compound; type: physicochemical
[6] = Oral bioavailability in Sprague-Dawley rat; type: ADME, organism-based; conditions: in vivo
Procedure, shortened: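 Rats given the prodrug iv (10 mg/kg) and orally (50 mg/kg, PEG-400; fasted, food returned a few hours after dosing). Liver NTP followed over time by LC-MS/MS. Bioavailability taken as the ratio of liver NTP AUC, oral versus iv.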

Activity [1] [nmol/g] | Activity [2] [nmol/g] | Structure (SMILES) | further results
93 | – | COc1cc(C2CCOP(=O)(OC[C@H]3O[C@@H](n4cnc5c(N)ncnc54)[C@](C)(O)[C@@H]3O)O2)ccn1 (some centres not stated) | –
99 | – | C[C@@]1(O)[C@H](O)[C@@H](COP2(=O)OCCC(c3cccc(Br)c3)O2)O[C@H]1n1cnc2c(N)ncnc21 (some centres not stated) | –
72 | – | C[C@@]1(O)[C@H](O)[C@@H](COP2(=O)OCCC(c3cc(F)ccc3Br)O2)O[C@H]1n1cnc2c(N)ncnc21 (some centres not stated) | –
113 | 11.2 | C[C@@]12OC(=O)O[C@@H]1[C@@H](COP1(=O)OCCC(c3cc(F)cc(F)c3)O1)O[C@H]2n1cnc2c(N)ncnc21 (some centres not stated) | –
117 | 3.1 | CC(C)[C@H](N)C(=O)O[C@@H]1[C@@H](COP2(=O)OCCC(c3cccc(Cl)c3)O2)O[C@@H](n2cnc3c(N)ncnc32)[C@]1(C)O (some centres not stated) | –
122 | – | C[C@@]1(O)[C@H](O)[C@@H](COP2(=O)OCCC(c3ccccc3Br)O2)O[C@H]1n1cnc2c(N)ncnc21 (some centres not stated) | –
185 | 28.3 | C[C@@]12OC(=O)O[C@@H]1[C@@H](COP1(=O)OCC[C@@H](c3ccncc3)O1)O[C@H]2n1cnc2c(N)ncnc21 (some centres not stated) | solubility [3]: 450 µg/mL (≈ 892 µM); half-life [4]: 13 h; solubility [5]: 450 µg/mL (≈ 892 µM); bioavailability [6]: 39%
97 | 11.8 | C[C@@]12OC(=O)O[C@@H]1[C@@H](COP1(=O)OCCC(c3ccc(Cl)c(Cl)c3)O1)O[C@H]2n1cnc2c(N)ncnc21 (some centres not stated) | –
209 | – | C[C@@]1(O)[C@H](O)[C@@H](CO)O[C@H]1n1cnc2c(N)ncnc21 | –
313 | 22.9 | C[C@@]12OC(=O)O[C@@H]1[C@@H](COP1(=O)OCCC(c3cccc(F)c3)O1)O[C@H]2n1cnc2c(N)ncnc21 (some centres not stated) | –
137 | – | C[C@@]1(O)[C@H](O)[C@@H](COP2(=O)OCCC(c3cccc(C#N)c3)O2)O[C@H]1n1cnc2c(N)ncnc21 (some centres not stated) | –
49 | 5 | C[C@@]12OC(=O)O[C@@H]1[C@@H](COP1(=O)OCCC(c3cc(Cl)cc(Cl)c3)O1)O[C@H]2n1cnc2c(N)ncnc21 (some centres not stated) | –
250 | 4.1 | C[C@@]1(O)[C@H](O)[C@@H](COP2(=O)OCCC(c3cc(F)cc(F)c3)O2)O[C@H]1n1cnc2c(N)ncnc21 (some centres not stated) | –
585 | 2.4 | C[C@@]1(O)[C@H](O)[C@@H](COP2(=O)OCCC(c3cc(Cl)cc(Cl)c3)O2)O[C@H]1n1cnc2c(N)ncnc21 (some centres not stated) | –
389 | 2.9 | C[C@@]1(O)[C@H](O)[C@@H](COP2(=O)OCC[C@@H](c3cccc(Cl)c3)O2)O[C@H]1n1cnc2c(N)ncnc21 (some centres not stated) | –
73 | – | C[C@@]1(O)[C@H](O)[C@@H](COP2(=O)OCCC(c3cccnc3)O2)O[C@H]1n1cnc2c(N)ncnc21 (some centres not stated) | –
73 | – | Cc1cncc(C2CCOP(=O)(OC[C@H]3O[C@@H](n4cnc5c(N)ncnc54)[C@](C)(O)[C@@H]3O)O2)c1 (some centres not stated) | –
47 | 3.6 | C[C@@]1(O)[C@H](O)[C@@H](COP2(=O)OCC[C@@H](c3ccncc3)O2)O[C@H]1n1cnc2c(N)ncnc21 (single isomer, unassigned) | –
93 | – | C[C@@]1(O)[C@H](O)[C@@H](COP2(=O)OCCC(c3ccccn3)O2)O[C@H]1n1cnc2c(N)ncnc21 (some centres not stated) | –
194 | – | C[C@@]1(O)[C@H](O)[C@@H](COP2(=O)OCCC(c3cncc(Br)c3)O2)O[C@H]1n1cnc2c(N)ncnc21 (some centres not stated) | –
296 | 29.2 | C[C@@]12OC(=O)O[C@@H]1[C@@H](COP1(=O)OCC[C@@H](c3cccc(Cl)c3)O1)O[C@H]2n1cnc2c(N)ncnc21 (some centres not stated) | –
323 | 8.2 | C[C@@]1(O)[C@H](O)[C@@H](COP2(=O)OCCC(c3cccc(F)c3F)O2)O[C@H]1n1cnc2c(N)ncnc21 (some centres not stated) | –
396 | 2 | C[C@@]1(O)[C@H](O)[C@@H](COP2(=O)OCCC(c3ccc(Cl)c(Cl)c3)O2)O[C@H]1n1cnc2c(N)ncnc21 (some centres not stated) | –
139 | – | C[C@@]1(O)[C@H](O)[C@@H](COP2(=O)OCCC(c3cc(F)ccc3F)O2)O[C@H]1n1cnc2c(N)ncnc21 (some centres not stated) | –
328 | – | C[C@@]1(O)[C@H](O)[C@@H](COP2(=O)OCCC(c3ccc(Cl)c(F)c3)O2)O[C@H]1n1cnc2c(N)ncnc21 (some centres not stated) | –
41 | – | C[C@@]1(O)[C@H](O)[C@@H](COP2(=O)OCCC(c3ccc(C#N)cc3)O2)O[C@H]1n1cnc2c(N)ncnc21 (some centres not stated) | –
73 | 1.6 | CCCCCOC(=O)Nc1ncnc2c1ncn2[C@@H]1O[C@H](COP2(=O)OCCC(c3cccc(Cl)c3)O2)[C@@H](O)[C@@]1(C)O (some centres not stated) | –
328 | 4.1 | C[C@@]1(O)[C@H](O)[C@@H](COP2(=O)OCCC(c3cccc(F)c3)O2)O[C@H]1n1cnc2c(N)ncnc21 (some centres not stated) | –
